In assay [1] the test system is N-terminal peptide of GPIHBP1. The assay can be described thus: SPR binding to immobilized N-terminal peptide of GPIHBP1. The arrangement: species or system human. Conditions: even at concentrations of 1 μM, 25 °C, 20 mM HEPES pH 7.4, 0.15 M NaCl. The essentials:
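Biacore SPR with 578 RU of biotinylated N-terminal GPIHBP1 peptide captured on the sensor (148.5 fmol/mm2). Analytes were tenfold-diluted pooled nonfasting human plasma, tenfold-diluted lipoprotein-deficient plasma (± 20, 40 or 80 nM purified bovine LPL) or isolated heparin-binding proteins (antithrombin III, protamine, FGF-2). Flow was 20 µl/min at 25 °C in 20 mM HEPES pH 7.4, 0.15 M NaCl.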

For another assay, the target named is T1, LPL (Bos taurus, UniProt P11151).
T1 sequence (P11151 29-478): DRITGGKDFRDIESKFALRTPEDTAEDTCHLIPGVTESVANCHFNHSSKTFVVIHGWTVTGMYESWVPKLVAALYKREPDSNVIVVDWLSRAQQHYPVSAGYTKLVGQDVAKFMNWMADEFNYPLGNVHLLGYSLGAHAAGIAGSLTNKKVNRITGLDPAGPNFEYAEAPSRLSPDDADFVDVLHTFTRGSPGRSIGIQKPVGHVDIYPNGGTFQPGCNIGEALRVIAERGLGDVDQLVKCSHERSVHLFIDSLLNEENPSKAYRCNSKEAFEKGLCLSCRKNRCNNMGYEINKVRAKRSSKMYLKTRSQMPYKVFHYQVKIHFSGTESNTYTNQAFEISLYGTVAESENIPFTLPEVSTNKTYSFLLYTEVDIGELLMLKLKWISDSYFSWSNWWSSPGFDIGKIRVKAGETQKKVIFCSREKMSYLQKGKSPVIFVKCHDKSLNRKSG
In kind it is binding, bovine. The settings on record: fluorescence anisotropy, 10 IU/ml heparin in phosphate buffer. In outline:
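N-terminal GPIHBP1 peptide labeled at cysteine with DyLight 488 maleimide, 100 nM, mixed with increasing LPL concentrations in 20 mM phosphate, pH 7.4, 0.15 M NaCl plus 10 IU/ml heparin. Excitation 493 nm, emission 518 nm, with emission polarizer parallel and perpendicular to vertical excitation. Anisotropy change versus LPL concentration fitted to a 1:1 binding model for KD.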
In general terms: Polarisation of emitted light reports the rotation of a fluorescent probe.

Turning to “FGF-2: heparin binding protein, ICN Biomedicals”, the “binding to the immobilized N-terminal domain of GPIHBP1” value (“binding” for short) in assay [1] is “no binding”.

Consider heparin, for which the “effect on the interaction between LPL and the N-terminal domain of GPIHBP1” value on LPL is reported as “completely blocked the interaction”.

In the case of antithrombin III, the “binding” value in assay [1] was “no binding”.

protamine: the “binding” value in assay [1] is “no binding”.

The record behind these values is PMC11344153 (Scientific Reports, 2024).
